# Experimental data taken from ChEMBL document CHEMBL3616437, “Thiazole compounds with activity against Cryptococcus gattii and Cryptococcus neoformans in vitro” (Eur J Med Chem, 2015).
# Legend:
# [1] = tested on: Cryptococcus gattii species complex; assay: Antifungal activity against Cryptococcus gattii 547/OTTI-97-PI-10 after 48 to 72 hrs by broth microdilution method; assay type: functional, Cryptococcus bacillisporus
# Method in brief: (§1)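 CLSI M27-A3 broth microdilution in RPMI with L-glutamine, buffered to pH 7.0 with 0.165 M MOPS. Colonies grown twice on SDA, 48 h at 35°C. Inoculum set to 70% transmittance at 530 nm, then diluted to 1-5 x10^3 cells/mL. Test agents dissolved in DMSO, serially diluted, tested at 0.1 to 62.5 µM. Plates held at 35°C for 48-72 h. MIC is the lowest concentration giving an optically clear well, read visually against drug-free growth controls.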
# Cryptococcus neoformans [2] = assay: Antifungal activity against Cryptococcus neoformans ATCC 24067 after 48 to 72 hrs by broth microdilution method; assay type: functional
# Method in brief: (§2)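 CLSI M27-A3 broth microdilution. Isolates subcultured twice on SDA, 48 h at 35°C. Saline suspension adjusted to 70% transmittance at 530 nm, then diluted to 1-5 x10^3 cells/mL in RPMI with L-glutamine, 0.165 M MOPS, pH 7.0. Compounds in DMSO, tested at […]. 35°C for 48-72 h. MIC read visually as the lowest concentration giving an optically clear well.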
# Cryptococcus neoformans [3] = assay: Antifungal activity against Cryptococcus neoformans 5396 after 48 to 72 hrs by broth microdilution method; assay type: functional; method in brief: as §2
# [4] = Selectivity index, ratio of IC50 for African green monkey Vero cells to MIC for Cryptococcus neoformans ATCC 24067; assay type: toxicity, cell-based
# [5] = tested on: Cryptococcus gattii species complex; assay: Antifungal activity against Cryptococcus gattii 23/10993 after 48 to 72 hrs by broth microdilution method; assay type: functional, Cryptococcus bacillisporus; method in brief: as §1
# Cryptococcus neoformans [6] = assay: Antifungal activity against Cryptococcus neoformans F10 after 48 to 72 hrs by broth microdilution method; assay type: functional; method in brief: as §2
# Cryptococcus neoformans [7] = assay: Antifungal activity against Cryptococcus neoformans ATCC 28957 after 48 to 72 hrs by broth microdilution method; assay type: functional; method in brief: as §2
# [8] = Cytotoxicity against C57BL/6 mouse peritoneal macrophages assessed as cell viability measured after 48 hrs by MTT assay; assay type: cell-based; details: C57BL/6, Peritoneal macrophage cell
# Method in brief: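 Thioglycollate-elicited peritoneal macrophages from male C57BL/6 mice, 6–8 weeks old, in RPMI with 10% FBS. Seeded 1 x 10^5 cells/well, pre-incubated 24 h at 37°C. Exposed 48 h at 37°C, 5% CO2, to eight nonserial dilutions from 100 to 0.0128 µM, with 0.5% DMSO control. MTT read-out, % inhibition versus DMSO control. IC50 reported as median with 95% CI. Triplicate, two independent experiments.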
# [9] = tested on: Cryptococcus gattii species complex; assay: Antifungal activity against Cryptococcus gattii L27/01 after 48 to 72 hrs by broth microdilution method; assay type: functional, Cryptococcus bacillisporus; method in brief: as §1
# Cryptococcus neoformans [10] = assay: Antifungal activity against Cryptococcus neoformans WP after 48 to 72 hrs by broth microdilution method; assay type: functional; method in brief: as §2
# Cryptococcus neoformans [11] = assay: Antifungal activity against Cryptococcus neoformans LMM820 after 48 to 72 hrs by broth microdilution method; assay type: functional; method in brief: as §2
# Cryptococcus neoformans [12] = assay: Antifungal activity against Cryptococcus neoformans VM-MCMMPI after 48 to 72 hrs by broth microdilution method; assay type: functional; method in brief: as §2
# Vero = assay: Cytotoxicity against African green monkey Vero cells assessed as cell viability measured after 48 hrs by MTT assay; assay type: cell-based; details: Chlorocebus sabaeus
# Method in brief: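 VERO cells in D-MEM with 5% FBS, used up to 20 passages. Seeded 1 x 10^4 cells/well, pre-incubated 24 h at 37°C. Exposed 48 h at 37°C, 5% CO2, to eight nonserial dilutions from 100 to 0.0128 µM, with 0.5% DMSO control. MTT reduction read-out, corrected for background and blank. IC50 reported as median with 95% CI. Triplicate, two independent experiments.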
# [13] = tested on: Cryptococcus gattii species complex; assay: Antifungal activity against Cryptococcus gattii LMM818 after 48 to 72 hrs by broth microdilution method; assay type: functional, Cryptococcus bacillisporus; method in brief: as §1
# [14] = Selectivity index, ratio of IC50 for C57BL/6 mouse peritoneal macrophages to MIC for Cryptococcus neoformans ATCC 24067
# Method in brief: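 SI = IC50/MIC. Thioglycollate-elicited peritoneal macrophages from C57BL/6 mice are seeded at 1 x 10^5/well. They are exposed for 48 h at 37°C to eight concentrations from 100 to 0.0128 µM. Viability read by MTT versus 0.5% DMSO control, triplicate in two experiments.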
# [15] = tested on: Cryptococcus gattii species complex; assay: Antifungal activity against Cryptococcus gattii 135L/03 after 48 to 72 hrs by broth microdilution method; assay type: functional, Cryptococcus bacillisporus; method in brief: as §1
# Cryptococcus neoformans [16] = assay: Antifungal activity against Cryptococcus neoformans 28JF after 48 to 72 hrs by broth microdilution method; assay type: functional; method in brief: as §2
# [17] = tested on: Cryptococcus gattii species complex; assay: Antifungal activity against Cryptococcus gattii 196L/03 after 48 to 72 hrs by broth microdilution method; assay type: functional, Cryptococcus bacillisporus; method in brief: as §1
# Cryptococcus neoformans [18] = assay: Antifungal activity against Cryptococcus neoformans 96806 after 48 to 72 hrs by broth microdilution method; assay type: functional; method in brief: as §2
# [19] = tested on: Cryptococcus gattii species complex; assay: Antifungal activity against Cryptococcus gattii L28/02 after 48 to 72 hrs by broth microdilution method; assay type: functional, Cryptococcus bacillisporus; method in brief: as §1
# [20] = tested on: Cryptococcus gattii species complex; assay: Antifungal activity against Cryptococcus gattii L24/01 after 48 to 72 hrs by broth microdilution method; assay type: functional, Cryptococcus bacillisporus; method in brief: as §1
# [21] = tested on: Cryptococcus gattii species complex; assay: Antifungal activity against Cryptococcus gattii ICB181 after 48 to 72 hrs by broth microdilution method; assay type: functional, Cryptococcus bacillisporus; method in brief: as §1
# Cryptococcus neoformans [22] = assay: Antifungal activity against Cryptococcus neoformans 27JF after 48 to 72 hrs by broth microdilution method; assay type: functional; method in brief: as §2
# [23] = tested on: Cryptococcus gattii species complex; assay: Antifungal activity against Cryptococcus gattii 1913ER after 48 to 72 hrs by broth microdilution method; assay type: functional, Cryptococcus bacillisporus; method in brief: as §1
# [24] = tested on: Cryptococcus bacillisporus; assay: Antifungal activity against Cryptococcus gattii ATCC 32608 after 48 to 72 hrs by broth microdilution method; assay type: functional; method in brief: as §1
# Cryptococcus neoformans [25] = assay: Antifungal activity against Cryptococcus neoformans CN31 after 48 to 72 hrs by broth microdilution method; assay type: functional; method in brief: as §2
# Cryptococcus neoformans [26] = assay: Antifungal activity against Cryptococcus neoformans ATCC 62066 after 48 to 72 hrs by broth microdilution method; assay type: functional
compound,measurement,setting,value
OC(Cn1cncn1)(Cn1cncn1)c1ccc(F)cc1F [FLUCONAZOLE],MFC,[1],> 62.5 µM
same,MIC,[1],13 µM
same,MIC,Cryptococcus neoformans [2],7.8 µM
same,MFC,Cryptococcus neoformans [3],62.5 µM
same,MIC,Cryptococcus neoformans [3],23.4 µM
same,selectivity ratio,[4],15.7
same,MFC,[5],> 62.5 µM
same,MIC,[5],13 µM
same,MFC,Cryptococcus neoformans [6],> 62.5 µM
same,MIC,Cryptococcus neoformans [6],10.4 µM
same,MFC,Cryptococcus neoformans [7],62.5 µM
same,MIC,Cryptococcus neoformans [7],3.2 µM
same,IC50,[8],> 100 µM
same,MFC,[9],> 62.5 µM
same,MIC,[9],41.7 µM
same,MFC,Cryptococcus neoformans [10],> 62.5 µM
same,MIC,Cryptococcus neoformans [10],15.6 µM
same,MFC,Cryptococcus neoformans [11],62.5 µM
same,MIC,Cryptococcus neoformans [11],13 µM
same,MFC,Cryptococcus neoformans [12],15.6 µM
same,MIC,Cryptococcus neoformans [12],11.7 µM
same,IC50,Vero,> 100 µM
same,MFC,[13],> 62.5 µM
same,MIC,[13],20.8 µM
same,Ratio,[14],15.74
same,MFC,[15],31.3 µM
same,MIC,[15],7.8 µM
same,MFC,Cryptococcus neoformans [16],> 62.6 µM
same,MIC,Cryptococcus neoformans [16],7.8 µM
same,MFC,[17],> 62.5 µM
same,MIC,[17],26 µM
same,MFC,Cryptococcus neoformans [18],> 62.5 µM
same,MIC,Cryptococcus neoformans [18],31.2 µM
same,MFC,[19],> 62.5 µM
same,MIC,[19],26 µM
same,MFC,[20],> 62.5 µM
same,MIC,[20],13 µM
same,MFC,[21],62.5 µM
same,MIC,[21],10.4 µM
same,MFC,Cryptococcus neoformans [22],> 62.5 µM
same,MIC,Cryptococcus neoformans [22],10.4 µM
same,MFC,[23],> 62.5 µM
same,MIC,[23],13 µM
same,MFC,[24],62.5 µM
same,MIC,[24],13 µM
same,MFC,Cryptococcus neoformans [25],31.2 µM
same,MIC,Cryptococcus neoformans [25],6.5 µM
same,MFC,Cryptococcus neoformans [26],> 62.5 µM
same,MIC,Cryptococcus neoformans [26],13 µM
